This passage reports Activity and inhibition results from ChEMBL document CHEMBL5055647, “Identification and Biological Activity of NFAT-133 Congeners from Streptomyces pactum” (J Nat Prod, 2021).

Calls of active or inactive are those of the source. No cut-off for these calls is given here.

For data set [1], the system named is RAW264.7. Description: Cytotoxicity against mouse RAW264.7 cells up to 50 uM by MTT assay. Particulars: raw264.7, 50 µM. The format is cell-based. In outline: (§1)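 Cells kept in high-glucose DMEM with 10% heat-inactivated FBS, streptomycin, amphotericin B, 37 °C, 5% CO2; exponential-phase cells seeded ~1.0 × 10^4/well, grown 12 h, then exposed to serial dilutions of compound; medium-only controls. Viability by MTT, absorbance 490 nm.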
On the technique in general: Tetrazolium assays rely on reduction of a dye to a coloured formazan, in cell work by metabolically active cells.

For another data set, the system named is NCI-H460. Description: Cytotoxicity against human NCI-H460 cells up to 50 uM by MTT assay. In kind it is functional, cell-based. The method, boiled down:
as §1

The subject of the next data set is MCF7. Description: Cytotoxicity against human MCF7 cells up to 50 uM by MTT assay. The format is functional, cell-based. In outline:
as §1

In the next data set the test system is Bacillus subtilis. Description: Antibacterial activity against Bacillus subtilis ATCC 6051 by Whatman paper based disk diffusion assay. The format is functional, organism-based. The method, boiled down:
(§2)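 Test strains grown overnight in LB at 30 °C, 200 rpm; 100 μL culture mixed into 10 mL warm 0.7% LB soft agar and plated. Paper disks loaded with 10 μL of 10 mM compound solution, plates incubated at 37 °C; activity judged by presence and diameter of inhibition zone. Ampicillin (2 mg/mL) positive control.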

Another data set relates to HeLa. The experiment in a line: Cytotoxicity against human HeLa cells up to 50 uM by MTT assay. The format is functional, cell-based. In outline:
as §1

For the next data set, the system named is Escherichia coli. The experiment in a line: Antibacterial activity against Escherichia coli ATCC 11775 by Whatman paper based disk diffusion assay. In kind it is functional, organism-based. In outline: as §2
On the technique in general: A growth-free zone around the sample is the usual read-out of agar diffusion tests.

The subject of data set [2] is RAW264.7. Description: Inhibition of LPS-induced NO production in mouse RAW264.7 cells preincubated for 1 hr followed by LPS stimulation measured after 24 hrs by Griess reagent based assay. In kind it is functional, cell-based. Conditions: time 25.0 hrs. In outline: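 Murine macrophages seeded ~1 × 10^4/well, grown 12 h, pretreated with compound 1 h, then LPS 25 ng/mL added for 24 h. Supernatant nitrite measured by Griess reagent (1:1, 37 °C, 15 min, dark), absorbance 520 nm, quantified against 0–100 μM sodium nitrite standards; mean ± SD of independent experiments, t-test, p < 0.05.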
Background: The Griess reaction detects nitrite, a stable product of nitric oxide.

A further data set concerns Pseudomonas aeruginosa. Description: Antibacterial activity against Pseudomonas aeruginosa ATCC 9721 by Whatman paper based disk diffusion assay. The format is functional, organism-based. The method, boiled down:
as §2

A further data set deals with Staphylococcus aureus. The experiment in a line: Antibacterial activity against Staphylococcus aureus ATCC 12600 by Whatman paper based disk diffusion assay. The format is functional, organism-based. The method, boiled down:
as §2

Turning to `CC(=O)[C@@H](C)[C@@H]1O[C@H](CCO)c2cc(C)ccc2[C@@H]1C`, the Activity result in the data set with RAW264.7 [1] is “Non-Toxic”. In addition, the outcome in the data set with NCI-H460, in the data set with MCF7, in the data set with Bacillus subtilis, in the data set with HeLa, with Escherichia coli and with Pseudomonas aeruginosa was inactive. Also, the result with Staphylococcus aureus was inactive. Besides, the inhibition entry with RAW264.7 [2] is “Dose-dependent effect”.
For `CC(=O)[C@@H](C)[C@@H]1O[C@@H](CCO)c2cc(C)ccc2[C@@H]1C`, in the data set on RAW264.7 [1], the Activity entry is recorded as “Non-Toxic”. Further, the outcome with NCI-H460, in the data set with MCF7, in the data set on Bacillus subtilis, in the data set with HeLa, in the data set with Escherichia coli and with Pseudomonas aeruginosa was inactive. Besides, the outcome with Staphylococcus aureus was inactive. Moreover, in the data set with RAW264.7 [2], the inhibition entry was “Dose-dependent effect”.
With `C=C[C@H](O)c1cc(C)ccc1[C@H](C)[C@@H](O)[C@H](C)C(C)=O`, in the data set on RAW264.7 [1], the Activity entry is recorded as “Non-Toxic”. In addition, the result in the data set on NCI-H460, in the data set on MCF7, with Bacillus subtilis, in the data set with HeLa, in the data set with Escherichia coli and with Pseudomonas aeruginosa was inactive. In addition, the result in the data set with Staphylococcus aureus was inactive. The inhibition entry in the data set with RAW264.7 [2] was “Dose-dependent effect”.
Turning to `CC(=O)[C@@H](C)[C@H](O)[C@@H](C)c1ccc(C)cc1/C=C/CO`, in the data set with RAW264.7 [1], the Activity entry is “Non-Toxic”. In addition, the result with NCI-H460, in the data set on MCF7, in the data set on Bacillus subtilis, with HeLa, in the data set on Escherichia coli and in the data set with Pseudomonas aeruginosa was inactive. Also, in the data set with Staphylococcus aureus, the result was inactive. The inhibition result in the data set on RAW264.7 [2] was “Dose-dependent effect”.
